How the values were obtained:
[1] = tested on: A375 cells; test: Cellular uptake by flow cytometry in A375 cells; format: cell-based, human; settings: free cRGDfK 10 μM
Outline: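 A375 cells grown in DMEM with 10% FBS and 1% penicillin/streptomycin at 37 °C, 5% CO2. Cells were exposed to untargeted or RGD-targeted PEG-IR700 conjugate for 4 h, with or without free cRGDfK (10 μM). They were then trypsinized to single cells, and cell-associated fluorescence was read by flow cytometry.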

[2] = tested on: A375 cells; test: Phototoxicity and dark toxicity, Alamar Blue assay; format: cell-based, human; settings: no irradiation, up to 1000 nM of IR700 equiv.
Outline: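 A375 cells were incubated overnight at 37 °C with free IR700 or PEG-IR700 conjugates at increasing concentrations (IR700 equiv.). Cells were then washed with fresh medium and kept unirradiated, as dark controls for the 660 nm photo-irradiation arm. Viability was measured 24 h later by Alamar Blue (4 h, fluorescence Ex 540/Em 590 nm); N = 4.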

| Structure (SMILES) | effect of free peptide on uptake of RGD-8PEG-IR700 [1] | cytotoxicity in dark [2] |
| --- | --- | --- |
| N=C(N)NCCC[C@@H]1NC(=O)[C@H](CCCCN)NC(=O)[C@@H](Cc2ccccc2)NC(=O)[C@H](CC(=O)O)NC(=O)CNC1=O [cRGDfK] | dramatically reduce the uptake | – |
| C[Si](C)(CCC[N+](CCCS(=O)(=O)[O-])(CCCS(=O)(=O)[O-])CCCS(=O)(=O)[O-])O[Si]1(O[Si](C)(C)CCC[N+](CCCS(=O)(=O)[O-])(CCCS(=O)(=O)[O-])CCCS(=O)(=O)[O-])n2c3c4ccccc4c2N=C2N=C(N=c4c5ccccc5c(n41)=NC1=NC(=N3)c3ccccc31)c1cccc(OCCCOC(=O)NCCCCCC(=O)ON3C(=O)CCC3=O)c12.[Na+].[Na+].[Na+].[Na+] (centres unmarked) [IR700, IRDye 700DX] | – | no dark toxicity |

Source: publication PMC6125788 (Molecular pharmaceutics, 2018)
